The values below come from ChEMBL document CHEMBL4725474, “Discovery of a Selective, Covalent IRAK1 Inhibitor with Antiproliferative Activity in MYD88 Mutated B-Cell Lymphoma” (ACS Med Chem Lett, 2020).

The structures appear in SMILES notation. Activity calls are given as the source filed them. No cut-off for these calls is given here.

A word on the EC50: it is the midpoint of the concentration-response curve. A word on the IC50: it is the midpoint of a concentration-inhibition curve.

For experiment [1], the system named is Ramos. Briefly: Cytotoxicity against human Ramos cells expressing MYD88 mutant assessed as cell killing measured after 72 hrs by CellTiter-Glo luminescent cell viability assay. It is filed as functional, cell-based. In outline: (§1)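 Cells were exposed to inhibitors for 72 h, and viability was read by CellTiter-Glo luminescence. EC50 values were derived from dose–response curves.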
(In general: In ATP-based viability assays light output follows the ATP content of the culture.)

Experiment [2] deals with RPMI-8226. The experiment can be described thus: Cytotoxicity against human RPMI-8226 cells expressing MYD88 mutant assessed as cell killing measured after 72 hrs by CellTiter-Glo luminescent cell viability assay. It is filed as functional, cell-based. In outline: as §1
The nature of experiment [3]: Cytotoxicity against human MWCL1 cells expressing MYD88 mutant assessed as cell killing measured after 72 hrs by CellTiter-Glo luminescent cell viability assay. In kind it is functional, cell-based. In short, it runs like this: as §1
In experiment [4] the test system is TMD8. Briefly: Cytotoxicity against human TMD8 cells expressing MYD88 mutant assessed as cell killing measured after 72 hrs by CellTiter-Glo luminescent cell viability assay. In kind it is functional, cell-based. In outline:
as §1

The subject of experiment [5] is OCI-Ly3. The experiment can be described thus: Cytotoxicity against human OCILY3 cells expressing MYD88 mutant assessed as cell killing measured after 72 hrs by CellTiter-Glo luminescent cell viability assay. It is filed as functional, cell-based. In short, it runs like this: as §1
A short description of experiment [6]: Cytotoxicity against human BCWM1 cells expressing MYD88 mutant assessed as cell killing measured after 72 hrs by CellTiter-Glo luminescent cell viability assay. It is filed as functional, cell-based. As to conditions: BCWM1, 72 h. In outline:
as §1

For experiment [7], the system named is OCI-Ly7. The experiment can be described thus: Cytotoxicity against human OCILY7 cells expressing MYD88 mutant assessed as cell killing measured after 72 hrs by CellTiter-Glo luminescent cell viability assay. In kind it is functional, cell-based. In short, it runs like this:
as §1

A short description of experiment [8]: Cytotoxicity against human HBL1 cells expressing MYD88 mutant assessed as cell killing measured after 72 hrs by CellTiter-Glo luminescent cell viability assay. In kind it is functional, cell-based. In outline:
as §1

Experiment [9] has as its system OCI-LY19. Briefly: Cytotoxicity against human OCILY19 cells expressing MYD88 mutant assessed as cell killing measured after 72 hrs by CellTiter-Glo luminescent cell viability assay. It is filed as functional, cell-based. In short, it runs like this: as §1
Experiment [10] has as its target T1, Interleukin-1 receptor-associated kinase 1 (Homo sapiens, UniProt P51617). Briefly: Covalent binding affinity to recombinant IRAK1 (unknown origin) assessed as labeling at Cys307 residue site measured after 2 hrs by LC-MS analysis.
Target sequence in this assay (P51617 whole entry, looked up): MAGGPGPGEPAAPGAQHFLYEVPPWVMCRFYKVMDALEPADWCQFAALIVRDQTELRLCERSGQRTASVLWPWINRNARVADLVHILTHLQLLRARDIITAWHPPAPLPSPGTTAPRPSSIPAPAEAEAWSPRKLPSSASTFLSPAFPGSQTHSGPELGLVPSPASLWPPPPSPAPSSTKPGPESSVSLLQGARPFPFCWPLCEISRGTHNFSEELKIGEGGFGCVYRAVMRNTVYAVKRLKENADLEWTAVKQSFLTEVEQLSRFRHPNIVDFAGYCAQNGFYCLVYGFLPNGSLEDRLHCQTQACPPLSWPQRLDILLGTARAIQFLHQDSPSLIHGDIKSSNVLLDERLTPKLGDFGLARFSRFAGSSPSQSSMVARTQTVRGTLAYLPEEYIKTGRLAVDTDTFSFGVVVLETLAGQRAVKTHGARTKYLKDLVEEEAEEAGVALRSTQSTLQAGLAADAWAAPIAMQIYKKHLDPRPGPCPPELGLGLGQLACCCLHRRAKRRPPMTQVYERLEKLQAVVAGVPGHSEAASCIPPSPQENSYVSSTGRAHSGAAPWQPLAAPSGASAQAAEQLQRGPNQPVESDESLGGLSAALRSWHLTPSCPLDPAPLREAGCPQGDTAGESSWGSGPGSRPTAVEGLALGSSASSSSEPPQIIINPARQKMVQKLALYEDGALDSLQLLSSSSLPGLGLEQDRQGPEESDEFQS
The target of experiment [11] is T2, Mitogen-activated protein kinase kinase kinase 19 (Homo sapiens, UniProt Q56UN5).
T2 sequence (Q56UN5 whole entry): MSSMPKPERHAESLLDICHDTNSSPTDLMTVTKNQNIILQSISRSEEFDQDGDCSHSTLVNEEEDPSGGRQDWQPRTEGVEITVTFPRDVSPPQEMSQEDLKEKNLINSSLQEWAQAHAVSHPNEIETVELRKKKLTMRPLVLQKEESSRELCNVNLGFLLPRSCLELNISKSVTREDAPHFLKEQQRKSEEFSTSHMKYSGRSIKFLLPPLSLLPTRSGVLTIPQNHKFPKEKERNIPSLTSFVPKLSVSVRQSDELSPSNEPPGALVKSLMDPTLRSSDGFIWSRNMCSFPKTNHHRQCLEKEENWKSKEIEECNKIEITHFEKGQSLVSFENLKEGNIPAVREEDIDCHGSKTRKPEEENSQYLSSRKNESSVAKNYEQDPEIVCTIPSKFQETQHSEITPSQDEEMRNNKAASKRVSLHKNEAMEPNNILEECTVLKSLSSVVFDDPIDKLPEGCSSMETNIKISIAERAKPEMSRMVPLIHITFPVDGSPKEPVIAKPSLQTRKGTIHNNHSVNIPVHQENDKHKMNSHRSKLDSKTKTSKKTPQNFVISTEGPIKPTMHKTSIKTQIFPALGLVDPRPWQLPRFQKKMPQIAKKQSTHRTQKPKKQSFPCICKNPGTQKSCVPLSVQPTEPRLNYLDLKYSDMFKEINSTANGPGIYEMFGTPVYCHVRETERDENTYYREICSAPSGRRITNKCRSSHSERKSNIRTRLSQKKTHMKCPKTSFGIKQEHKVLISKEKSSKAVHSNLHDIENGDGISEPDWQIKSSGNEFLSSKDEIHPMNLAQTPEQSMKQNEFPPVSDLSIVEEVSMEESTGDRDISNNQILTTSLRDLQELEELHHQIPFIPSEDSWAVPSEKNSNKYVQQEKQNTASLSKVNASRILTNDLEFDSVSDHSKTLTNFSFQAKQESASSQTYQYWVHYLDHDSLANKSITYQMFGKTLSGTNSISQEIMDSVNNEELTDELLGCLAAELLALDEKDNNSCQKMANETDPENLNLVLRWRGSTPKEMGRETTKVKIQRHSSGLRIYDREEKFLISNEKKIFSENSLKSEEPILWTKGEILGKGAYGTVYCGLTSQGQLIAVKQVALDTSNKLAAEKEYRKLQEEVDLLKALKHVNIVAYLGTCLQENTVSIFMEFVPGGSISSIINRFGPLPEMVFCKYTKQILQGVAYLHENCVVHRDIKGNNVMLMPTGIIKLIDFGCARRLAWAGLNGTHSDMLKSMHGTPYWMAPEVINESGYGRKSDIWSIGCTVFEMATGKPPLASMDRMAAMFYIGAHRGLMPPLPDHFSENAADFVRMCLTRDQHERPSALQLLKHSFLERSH
Briefly: Inhibition of wild-type human partial length YSK4 (T1019 to H1328 residues) expressed in mammalian expression system by Kinomescan method.

For experiment [12], the target named is T1, Interleukin-1 receptor-associated kinase 1. Briefly: Covalent binding affinity to recombinant IRAK1 (unknown origin) assessed as labeling at Cys302 residue site measured after 2 hrs by LC-MS analysis.
Target sequence in this assay (P51617 whole entry, looked up): as the sequence (P51617 whole entry, looked up) above
The target of experiment [13] is T3, Interleukin-1 receptor-associated kinase 4 (Homo sapiens, UniProt Q9NWZ3).
T3 sequence (Q9NWZ3 whole entry): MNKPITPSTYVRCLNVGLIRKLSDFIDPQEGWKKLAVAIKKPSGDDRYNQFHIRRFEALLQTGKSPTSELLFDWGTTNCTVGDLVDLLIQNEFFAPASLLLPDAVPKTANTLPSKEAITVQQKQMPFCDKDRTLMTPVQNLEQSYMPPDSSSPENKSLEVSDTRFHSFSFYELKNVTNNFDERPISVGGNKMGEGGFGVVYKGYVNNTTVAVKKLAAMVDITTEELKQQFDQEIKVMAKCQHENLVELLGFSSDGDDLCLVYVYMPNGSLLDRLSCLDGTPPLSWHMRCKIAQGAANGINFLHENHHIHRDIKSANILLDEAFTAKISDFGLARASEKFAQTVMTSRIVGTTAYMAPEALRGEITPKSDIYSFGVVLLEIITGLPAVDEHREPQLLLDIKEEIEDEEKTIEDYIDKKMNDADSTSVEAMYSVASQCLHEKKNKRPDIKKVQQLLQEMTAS
The experiment can be described thus: Inhibition of IRAK4 (unknown origin) using methylcoumarin-labeled peptide as substrate in presence of ATP by FRET assay.

Experiment [14] deals with T1, Interleukin-1 receptor-associated kinase 1. Briefly: Inhibition of desthio-biotinylated JH-XIII-39-01 probe binding to IRAK1 in human BCWM1 cells assessed as blocking of IRAK1 pulldown at 5 to 10 uM measured after 90 mins by Western blot based pulldown assay. In kind it is cell-based.
Target sequence in this assay (P51617 whole entry, looked up): as the sequence (P51617 whole entry, looked up) above
The target is the same in experiment [15]. Briefly: Inhibition of desthio-biotinylated JH-XIII-39-01 probe binding to IRAK1 in human BCWM1 cells assessed as blocking of IRAK1 pulldown at 5 uM measured after 90 mins by Western blot based pulldown assay. It is filed as cell-based.
Target sequence in this assay (P51617 whole entry, looked up): as the sequence (P51617 whole entry, looked up) above
The target is the same in experiment [16]. Briefly: Inhibition of recombinant IRAK1 (unknown origin) by Invitrogen adapta assay.
Target sequence in this assay (P51617 whole entry): as the sequence (P51617 whole entry, looked up) above
The target is the same in experiment [17]. The experiment can be described thus: Inhibition of wild-type human partial length IRAK1 (R194 to S712 residues) expressed in mammalian expression system by Kinomescan method.
Target sequence in this assay (P51617 whole entry): as the sequence (P51617 whole entry, looked up) above
Experiment [18] deals with T3, Interleukin-1 receptor-associated kinase 4. Briefly: Inhibition of wild-type human partial length IRAK4 (M1 to S460 residues) expressed in mammalian expression system by Kinomescan method.
For experiment [19], the target named is T1, Interleukin-1 receptor-associated kinase 1. Briefly: Covalent binding affinity to recombinant IRAK1 (unknown origin) assessed as labeling at Cys302/Cys307 residue sites at ratio 3:1 measured after 2 hrs by LC-MS analysis.
Target sequence in this assay (P51617 whole entry, looked up): as the sequence (P51617 whole entry, looked up) above
Where [20] appears, read: Homo sapiens, MWCL1, 72 h, read-out: EC50.
[21] abbreviates: Homo sapiens, TMD8, 72 h, read-out: EC50.
Where [22] appears, read: Homo sapiens, OCI-Ly7, 72 h, read-out: EC50.
Setting [23] is: Homo sapiens, HBL1, 72 h, read-out: EC50.
The mark [24] stands for this setting: Homo sapiens, OCI-LY19, 72 h, read-out: EC50.
The mark [25] stands for this setting: Homo sapiens, Ramos, 72 h, read-out: EC50.
The mark [26] stands for this setting: Homo sapiens, RPMI-8226, 72 h, read-out: EC50.
Where [27] appears, read: Homo sapiens, OCI-Ly3, 72 h, read-out: EC50.

With `C=CC(=O)Nc1ccc(C(=O)Nc2ccc(NC(=O)c3cccc(-c4ccn[nH]4)n3)cc2)cc1`, the EC50 result is “Not Active” in experiment [1] (ramos); “Not Active” in experiment [2] (rpmi-8226); 4.91 µM in [3] (setting [20]); 5.26 µM in experiment [4] (setting [21]); “Not Active” in experiment [5] (oci-ly3); 2.54 µM in experiment [6]. The EC50 in experiment [7] (setting [22]) was determined as 5.16 µM; in experiment [8] (setting [23]) it was 14.6 µM; in experiment [9] (setting [24]), 0.71 µM. Moreover, in experiment [10], the outcome was Active.

In the case of `C=CC(=O)Nc1cccc(C(=O)Nc2ccc(NC(=O)c3cccc(-c4ccn[nH]4)n3)cc2)c1`, the EC50 in experiment [1] (setting [25]) turned out to be 1.79 µM; in experiment [2] (setting [26]), 5.13 µM; in [3] (setting [20]) it was 3.88 µM; in experiment [4] (setting [21]) it was 2.4 µM; in [5] (setting [27]) it was 9.72 µM; in experiment [6] it was 1.02 µM. The values for the EC50 in experiment [7] (setting [22]), in experiment [8] (setting [23]) and in experiment [9] (setting [24]) were 2.39 µM, 12.1 µM and 0.59 µM, respectively. For the same compound, the results for the IC50 in [11] and in experiment [13] were 0.057 µM and more than 10 µM, respectively. Moreover, the outcome in [12] was Active. For the same compound, in experiment [14], the inhibition result is “Active”.

In the case of `CN(C)C/C=C/C(=O)Nc1cccc(C(=O)Nc2ccc(NC(=O)c3cccc(-c4ccn[nH]4)n3)cc2)c1`, the EC50 amounted to 6.99 µM in [1] (setting [25]); 19.8 µM in [2] (setting [26]); 8.13 µM in experiment [3] (setting [20]); 10.6 µM in [4] (setting [21]); 14.3 µM in experiment [5] (setting [27]); 5.62 µM in experiment [6]. Besides, the figures for the 50% effective concentration (EC50) in experiment [7] (setting [22]), in [8] (setting [23]) and in experiment [9] (setting [24]) were 7.65 µM, 18.2 µM and 1.8 µM, respectively. Besides, the inhibition result in experiment [15] was “Active”. The IC50 in experiment [16] is 0.052 µM.

Take `CN(C)C/C=C/C(=O)Nc1cccc(C(=O)Nc2ccc(Nc3nccc(-c4cccnc4)n3)cc2)c1`: the IC50 in experiment [17] is 0.0142 µM; in experiment [18] it was more than 10 µM.

With `C=CC(=O)Nc1cccc(C(=O)Nc2cccc(NC(=O)c3cccc(-c4ccn[nH]4)n3)c2)c1`, the EC50 result is “Not Active” in [1] (ramos); “Not Active” in experiment [2] (rpmi-8226); 29 µM in experiment [3] (setting [20]); “Not Active” in [4] (tmd8); “Not Active” in experiment [5] (oci-ly3); 12.8 µM in [6]. The EC50 in experiment [7] (setting [22]) was 16.1 µM; in experiment [8] (hbl1), “Not Active”; in experiment [9] (setting [24]) it was 2.9 µM. The outcome in experiment [12] was Active. In experiment [14], the inhibition entry is “Active”.

Take `CC1NC(=O)NC1CCCCCC(=O)NCCOCCOCCOCCNC(=O)CCN(C)C/C=C/C(=O)Nc1cccc(C(=O)Nc2ccc(NC(=O)c3cccc(-c4ccn[nH]4)n3)cc2)c1` (stereo not given): the IC50 in experiment [16] is 0.07 µM.

On to `CCC(=O)Nc1cccc(C(=O)Nc2ccc(NC(=O)c3cccc(-c4ccn[nH]4)n3)cc2)c1`, for which the EC50 entry in experiment [1] (ramos) is “Not Active”; in experiment [2] (setting [26]), 31.1 µM; in experiment [3] (mwcl1), “Not Active”; in [4] (tmd8), “Not Active”; in [5] (oci-ly3), “Not Active”; in experiment [6], 19.9 µM. In addition, the EC50 is 20.7 µM in [7] (setting [22]), “Not Active” in experiment [8] (hbl1) and 7.79 µM in experiment [9] (setting [24]).

For `COc1cc(N2CCOCC2)ccc1NC(=O)c1cccc(-c2ccn[nH]2)n1`, the IC50 in [17] was found to be 0.009 µM; in [18], 0.017 µM.

On to `C=CC(=O)Nc1ccc(C(=O)Nc2cccc(NC(=O)c3cccc(-c4ccn[nH]4)n3)c2)cc1`, for which the EC50 result in [1] (ramos) was “Not Active”; in experiment [2] (rpmi-8226), “Not Active”; in [3] (mwcl1), “Not Active”; in [4] (tmd8), “Not Active”; in [5] (oci-ly3) it was “Not Active”; in experiment [6] it was 418 µM. For the same compound, the EC50 entry in experiment [7] (oci-ly7), in experiment [8] (hbl1) and in [9] (oci-ly19) was “Not Active” in each case. Further, the IC50 in [13] was more than 10 µM. Further, the outcome in [19] was Active.
